The source made the active and inactive calls. The calls are words filed in the database; no cut-off is given here.
Assays:
[1] = Acute toxicity in Sprague-Dawley rat assessed as histopathological changes in liver at 100 mg/kg, po administered as single dose measured after 24 hrs by H and E staining based light microscope analysis; format: organism-based; conditions: in vivo
Method in brief: (§1)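 Sprague-Dawley rats received a single oral dose of 100 mg/kg in sterile water with 25% (v/v) PEG400 plus 5% DMSO. Organs were examined by histology and immunohistochemistry for pathological changes. Behaviour and side effects were checked daily.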

HepG2 = test: Antiproliferative activity against human HepG2 cells assessed as reduction in cell viability incubated for 72 hrs by MTT assay; format: ADME, cell-based; conditions: HepG2, 72 h
MDA-MB-231 [2] = test: Induction of apoptosis in human MDA-MB-231 cells assessed as late apoptotic cells at 0.01 uM incubated for 24 hrs by annexin V-FITC and propidium iodide staining based flow cytometry analysis (reference value: 0.85 %); format: functional
MDA-MB-231 [3] = test: Increase in cleaved caspase-3 level in human MDA-MB-231 cells incubated for 20 hrs by Western blot analysis; format: functional, cell-based; conditions: dose 0.01-0.3 µM
Method in brief: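 MDA-MB-231 cells given a concentration series for 20 h at 37 °C. Cells lysed in RIPA with protease cocktail, cleared at 12000 rpm, 4 °C. Protein quantified by Bradford, equal amounts run on SDS-PAGE, transferred to PVDF and immunoblotted.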

[4] = Acute toxicity in Sprague-Dawley rat assessed as histopathological changes in kidney at 100 mg/kg, po administered as single dose measured after 24 hrs by H and E staining based light microscope analysis; format: organism-based; conditions: in vivo; method in brief: as §1
MDA-MB-231 [5] = test: Inhibition of colony formation in human MDA-MB-231 cells at >0.1 uM treated for 12 days by crystal violet staining based visual analysis; format: functional; conditions: dose microM >0.1; time 12 day
Method in brief: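 MDA-MB-231 cells seeded at 5000 per well in six-well plates and treated the next day, with drug-containing medium replaced every 4 days. After 12 days, colonies fixed with methanol and stained with crystal violet, then photographed.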

[6] = Metabolic stability in monkey liver microsomes assessed as parent compound remaining at 1 uM measured after 60 mins in presence of NADPH by HPLC-MS/MS analysis; format: ADME, Macaca mulatta, Microsome; conditions: rhesus monkey, read-out: Stabilty
Method in brief: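 Compound at 1 μM incubated with 0.5 mg/mL liver microsomes and 1 mM NADPH. Samples taken at 0, 10, 15, 30, 45 and 60 min and quenched with acetonitrile. After centrifugation, supernatant analysed by HPLC-MS/MS, with percent parent remaining relative to the 0 min area.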

BT-474 = test: Antiproliferative activity against human BT-474 cells assessed as reduction in cell viability incubated for 72 hrs by MTT assay; format: functional, cell-based; conditions: BT-474, 72 h
Method in brief: (§2)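 MTT viability assay. ATCC cell lines were grown in designated medium with 10% FBS at 37 °C, 5% CO2. Cells seeded at 1500−30000 per well and incubated 24 h, then exposed to compound (0−10 μg/mL) for 72 h. MTT added for 2−4 h. Formazan dissolved in DMSO (adherent) or acidified SDS overnight (suspension), absorbance read at 570 nm. Triplicates; IC50 calculated.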

Ramos = test: Antiproliferative activity against human Ramos cells assessed as reduction in cell viability incubated for 72 hrs by MTT assay; format: functional, cell-based; method in brief: as §2
[7] = Toxicity in SCID mouse xenografted with MDA-MB-231 cells assessed as change in body weight at 40 mg/kg, po qd for 15 days and measured every 3 days; format: organism-based; conditions: in vivo, 360 h, dose 40 mg/kg/day, time 15 day
MV4-11 = test: Antiproliferative activity against human MV4-11 cells assessed as reduction in cell viability incubated for 72 hrs by MTT assay; format: functional, cell-based; conditions: MV4-11, 72 h; method in brief: as §2
MDA-MB-231 [8] = test: Antimigratory activity against human MDA-MB-231 cells assessed as inhibition of cell migration at 0.3 uM incubated for 20 hrs by wound healing assay; format: functional, cell-based
Method in brief: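 MDA-MB-231 monolayer grown to confluence, scratched with a sterile pipet tip, rinsed with physiological saline, then given DMEM containing vehicle or compound. Wound imaged after 20 h to assess migration.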

Danio rerio = species: Danio rerio; test: Antiangiogenesis activity in EGFP-labelled zebrafish embryo assessed as reduction in formation of intersegmental vessels at 1.25 to 5 uM incubated for overnight by fluorescence microscopic analysis; format: functional, organism-based; conditions: dose 1.25-5 µM
Method in brief: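 Transgenic FLK:EGFP zebrafish kept at 28 °C, pH 7.2−7.4, 14 h light/10 h dark. Embryos at 30 hpf incubated overnight with compound at 1.25, 2.5 or 5 μM beside a blank control. Fish anaesthetized, then vessels imaged by fluorescence microscopy.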

HCC1937 = test: Antiproliferative activity against human HCC1937 cells assessed as reduction in cell viability incubated for 72 hrs by MTT assay; format: functional, cell-based; conditions: HCC1937, 72 h; method in brief: as §2
[9] = Tmax in Sprague-Dawley rat at 10 mg/kg, po administered via gavage by LC-MS analysis; format: ADME, organism-based; conditions: in vivo
MDA-MB-231 [10] = test: Induction of apoptosis in human MDA-MB-231 cells assessed as early apoptotic cells at 0.01 uM incubated for 24 hrs by annexin V-FITC and propidium iodide staining based flow cytometry analysis (reference value: 2 %); format: functional
MDA-MB-231 [11] = test: Antitumor activity against human MDA-MB-231 cells xenografted in SCID mouse assessed as tumor growth inhibition administered orally once daily for 21 days and measured every 3 days; format: functional; conditions: dose 10-40 mg/kg/day, time 21.0 day
Method in brief: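 SCID mice (5−6 weeks) injected subcutaneously with 100 μL of cells at 5 × 10^7/mL. At 150−200 mm3 mice randomized, 6 per group. Oral compounds given in water with 25% PEG400 plus 5% DMSO; paclitaxel given 10 mg/kg/week iv. Tumor volume a×b²/2 and body weight measured every 3 days. Inhibition rate (c−d)/c×100% against vehicle control.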

[12] = molecular target: Tyrosine-protein kinase receptor TYRO3 (Homo sapiens, UniProt Q06418); test: Inhibition of human recombinant RSE (451 to end residues) using KVEKIGEGTYGVVYK as substrate incubated for 40 mins in presence of [gamma33P-ATP] by radiometric scintillation counting analysis
Method in brief: (§3)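 Radiometric kinase assay run as an external profiling service, with ATP at the Km of each kinase. IC50 values are means of two independent experiments.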

[13] = molecular target: Mitogen-activated protein kinase 14 (Homo sapiens, UniProt Q16539); test: Inhibition of human full length recombinant p38alpha using myelin basic protein as substrate incubated for 40 mins in presence of [gamma33P-ATP] by radiometric scintillation counting analysis; method in brief: as §3
MDA-MB-415 = test: Antiproliferative activity against human MDA-MB-415 cells assessed as reduction in cell viability incubated for 72 hrs by MTT assay; format: functional, cell-based; conditions: MDA-MB-415, 72 h; method in brief: as §2
[14] = Toxicity against SCID mouse xenografted with human MDA-MB-435 cells assessed as change in body weight at 10 to 40 mg/kg, po QD for 21 days and measured every 3 days; format: organism-based; conditions: in vivo, 504 h, dose 10-40 mg/kg/day, time 21 day
Method in brief: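 Exponential-phase cells washed and injected subcutaneously (5 × 10^6 cells in 100 μL) into 5–6-week SCID mice. At 150–200 mm3, mice randomised to groups of 6. Oral dosing daily in water with 25% PEG400 and 5% DMSO; paclitaxel 10 mg/kg weekly by tail vein. Body weight measured every 3 days and side effects checked daily.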

Chain of Mitogen-activated protein kinase 14 (Q16539 whole entry): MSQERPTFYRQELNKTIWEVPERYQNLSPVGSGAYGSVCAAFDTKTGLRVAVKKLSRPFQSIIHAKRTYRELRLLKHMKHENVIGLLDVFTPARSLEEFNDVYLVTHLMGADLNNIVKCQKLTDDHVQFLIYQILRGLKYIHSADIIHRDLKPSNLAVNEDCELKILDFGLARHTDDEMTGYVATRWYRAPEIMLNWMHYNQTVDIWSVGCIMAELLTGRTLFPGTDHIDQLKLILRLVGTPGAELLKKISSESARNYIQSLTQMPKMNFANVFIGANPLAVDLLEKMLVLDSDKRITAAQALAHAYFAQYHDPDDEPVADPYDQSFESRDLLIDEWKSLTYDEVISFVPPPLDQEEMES
Chain of Tyrosine-protein kinase receptor TYRO3 (Q06418 whole entry): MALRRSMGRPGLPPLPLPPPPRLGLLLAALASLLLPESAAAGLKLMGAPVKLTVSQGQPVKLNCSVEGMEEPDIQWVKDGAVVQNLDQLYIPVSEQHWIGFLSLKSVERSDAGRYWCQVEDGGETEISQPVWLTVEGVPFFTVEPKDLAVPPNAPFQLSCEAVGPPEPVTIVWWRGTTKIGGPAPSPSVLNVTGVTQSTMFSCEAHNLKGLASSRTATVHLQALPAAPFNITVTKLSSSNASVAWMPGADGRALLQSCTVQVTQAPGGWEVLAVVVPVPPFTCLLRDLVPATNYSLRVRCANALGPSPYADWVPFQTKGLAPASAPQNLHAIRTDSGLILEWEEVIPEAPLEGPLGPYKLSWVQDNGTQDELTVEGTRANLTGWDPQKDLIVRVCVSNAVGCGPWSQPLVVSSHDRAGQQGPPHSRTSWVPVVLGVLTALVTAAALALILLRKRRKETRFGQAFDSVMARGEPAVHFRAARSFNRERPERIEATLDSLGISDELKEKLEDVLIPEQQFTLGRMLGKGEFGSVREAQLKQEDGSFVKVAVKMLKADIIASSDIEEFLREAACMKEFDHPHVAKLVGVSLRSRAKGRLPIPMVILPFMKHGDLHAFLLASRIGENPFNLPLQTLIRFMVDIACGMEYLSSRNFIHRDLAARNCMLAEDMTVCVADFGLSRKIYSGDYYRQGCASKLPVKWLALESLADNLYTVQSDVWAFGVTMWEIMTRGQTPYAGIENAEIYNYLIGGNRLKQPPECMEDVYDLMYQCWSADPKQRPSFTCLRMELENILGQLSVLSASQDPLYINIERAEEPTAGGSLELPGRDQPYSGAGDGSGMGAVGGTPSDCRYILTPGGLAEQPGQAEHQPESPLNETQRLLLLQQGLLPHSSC

Cc1ccc(NC(=O)c2ccc(C)c(C(F)(F)F)c2)cc1C#Cc1nn([C@H]2CC[C@H](O)CC2)c2ncnc(N)c12
Activity [1]: Non-Toxic | IC50 (HepG2): > 10000 nM | Activity (MDA-MB-231 [2]): 3.23% | Activity (MDA-MB-231 [3]): Dose-dependent effect | Activity [4]: Non-Toxic | inhibition (INH) (MDA-MB-231 [5]): 100% | remaining at 1 h, 1 µM [6]: > 90% | IC50 (BT-474): > 10000 nM | IC50 (Ramos): 10000 nM | Activity [7]: 3.4% | IC50 (MV4-11): 138 nM | Activity (MDA-MB-231 [8]): Active | Activity (Danio rerio): Active | IC50 (HCC1937): 455 nM | Tmax [9]: 4 h | Activity (MDA-MB-231 [10]): 5.05% | Activity (MDA-MB-231 [11]): Dose-dependent effect | IC50 [12]: 351 nM | IC50 [13]: 342 nM | IC50 (MDA-MB-415): 10000 nM | Activity [14]: Non-Toxic

Source: ChEMBL document CHEMBL4765233, “From Lead to Drug Candidate: Optimization of 3-(Phenylethynyl)-1H-pyrazolo[3,4-d]pyrimidin-4-amine Derivatives as Agents for the Treatment of Triple Negative Breast Cancer” (J Med Chem, 2016)
